Measurements taken from ChEMBL document CHEMBL1131065, “1,4- and 2,6-disubstituted amidoanthracene-9,10-dione derivatives as inhibitors of human telomerase” (J Med Chem, 1998).
Active and inactive are the calls of the source. No cut-off for these calls is given here.

What was measured:
A2780 = assay: Concentration required to inhibit A2780-cell growth by 50%; type: functional, cell-based; settings: Homo sapiens
In short: (§1)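 Human ovarian carcinoma cells grown as monolayers in DMEM with 10% FBS, 2 mM glutamine and 0.5 µg/mL hydrocortisone under 6% CO2. 3000–6000 cells per well, attached overnight. Salts dissolved in water, added in quadruplicate at final 0.05, 0.25, 1, 5 and 25 µM for 96 h. Cells fixed with TCA and stained with SRB, absorbance read at 540 nm. IC50 taken from mean absorbance as % of untreated control.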

CH1 = assay: Concentration required to inhibit CH1-cell growth by 50%; type: functional, cell-based; settings: Homo sapiens; in short: as §1
SK-OV-3 = assay: Concentration required to inhibit SKOV-3-cell growth by 50%; type: functional, cell-based; settings: Homo sapiens; in short: as §1
[1] = biological target: T1, Telomerase reverse transcriptase (Homo sapiens, UniProt O14746); assay: Inhibition of telomerase activity
T1 sequence (O14746 whole entry): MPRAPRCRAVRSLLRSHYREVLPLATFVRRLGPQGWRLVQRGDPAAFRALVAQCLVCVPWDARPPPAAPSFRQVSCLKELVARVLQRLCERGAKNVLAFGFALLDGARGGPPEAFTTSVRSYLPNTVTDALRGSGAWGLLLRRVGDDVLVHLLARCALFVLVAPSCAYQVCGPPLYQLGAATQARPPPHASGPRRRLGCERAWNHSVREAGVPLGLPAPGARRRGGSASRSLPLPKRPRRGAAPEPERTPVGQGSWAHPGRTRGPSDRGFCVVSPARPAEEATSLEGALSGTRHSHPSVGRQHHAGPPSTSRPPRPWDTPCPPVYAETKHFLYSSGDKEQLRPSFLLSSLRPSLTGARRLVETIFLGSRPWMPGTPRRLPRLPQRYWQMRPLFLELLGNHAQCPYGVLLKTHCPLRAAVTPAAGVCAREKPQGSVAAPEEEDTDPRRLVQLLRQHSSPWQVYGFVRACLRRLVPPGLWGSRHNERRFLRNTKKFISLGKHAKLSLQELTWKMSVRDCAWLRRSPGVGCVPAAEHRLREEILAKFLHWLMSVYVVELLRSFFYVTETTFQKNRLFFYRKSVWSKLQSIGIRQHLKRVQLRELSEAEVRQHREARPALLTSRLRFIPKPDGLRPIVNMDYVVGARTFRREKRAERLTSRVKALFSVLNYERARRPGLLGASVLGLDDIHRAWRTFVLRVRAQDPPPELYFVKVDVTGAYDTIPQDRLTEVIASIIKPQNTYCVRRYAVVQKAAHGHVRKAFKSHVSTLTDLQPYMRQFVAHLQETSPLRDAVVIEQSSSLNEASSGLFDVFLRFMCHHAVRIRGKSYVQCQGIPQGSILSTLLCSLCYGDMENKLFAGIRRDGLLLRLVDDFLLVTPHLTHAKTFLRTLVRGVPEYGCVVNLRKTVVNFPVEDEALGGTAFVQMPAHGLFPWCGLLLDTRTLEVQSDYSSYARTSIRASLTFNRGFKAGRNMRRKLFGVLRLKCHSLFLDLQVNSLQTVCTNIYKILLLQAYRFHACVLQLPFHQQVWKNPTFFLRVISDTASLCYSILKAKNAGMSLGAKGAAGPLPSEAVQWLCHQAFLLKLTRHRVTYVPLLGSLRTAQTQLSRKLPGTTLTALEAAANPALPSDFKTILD
In short: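 Modified cell-free TRAP using CHAPS lysate of exponentially growing A2780 cells. Protein (0.04 µg) incubated with TS primer, 50 µM dNTPs and [α-32P]dCTP in TRAP buffer (pH 8.3) ± compound at 1–50 µM for 20 min at 25 °C. Telomerase heat-killed at 80 °C, then 31-cycle PCR with CX primer and Taq. Products read by denaturing gel/phosphorimaging or TCA filter scintillation counting. IC50 taken relative to controls.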

[2] = biological target: DNA polymerase I, thermostable (Thermus aquaticus) (UniProt P19821); assay: Inhibition of Taq polymerase at 50 uM (Total inhibition)
Sequence of DNA polymerase I, thermostable (Thermus aquaticus) (P19821 whole entry): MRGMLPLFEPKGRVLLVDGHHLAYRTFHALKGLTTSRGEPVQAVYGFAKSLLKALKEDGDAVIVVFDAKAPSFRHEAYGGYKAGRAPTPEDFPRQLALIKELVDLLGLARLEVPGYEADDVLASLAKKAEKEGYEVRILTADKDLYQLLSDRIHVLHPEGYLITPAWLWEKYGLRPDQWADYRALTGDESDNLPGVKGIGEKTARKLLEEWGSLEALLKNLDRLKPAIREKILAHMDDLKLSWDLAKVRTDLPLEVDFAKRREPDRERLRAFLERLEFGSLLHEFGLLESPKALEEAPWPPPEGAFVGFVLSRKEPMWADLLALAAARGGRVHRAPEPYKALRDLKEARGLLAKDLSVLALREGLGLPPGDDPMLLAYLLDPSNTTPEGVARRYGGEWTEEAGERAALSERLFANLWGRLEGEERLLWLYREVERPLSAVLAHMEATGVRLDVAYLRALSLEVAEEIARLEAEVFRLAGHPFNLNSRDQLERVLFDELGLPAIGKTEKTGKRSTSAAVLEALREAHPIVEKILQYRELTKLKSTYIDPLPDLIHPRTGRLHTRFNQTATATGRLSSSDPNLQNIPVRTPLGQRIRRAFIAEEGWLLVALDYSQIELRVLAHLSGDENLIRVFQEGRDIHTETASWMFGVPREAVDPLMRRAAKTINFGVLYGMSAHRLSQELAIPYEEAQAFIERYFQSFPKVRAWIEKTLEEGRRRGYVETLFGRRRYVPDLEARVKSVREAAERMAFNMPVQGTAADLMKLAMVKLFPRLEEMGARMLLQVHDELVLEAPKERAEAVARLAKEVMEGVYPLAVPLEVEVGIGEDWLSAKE
In short: (§2)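 Compound at final 50 µM in PCR with pCI-neo template and primers, Tris-HCl pH 8.8 buffer, 2.5 mM MgCl2, 200 µM each dNTP, 1.25 U thermostable polymerase. Run 30 cycles of 94 °C 1 min, 55 °C 1 min, 72 °C 2.5 min. Agarose/ethidium bromide read-out against a water no-drug control, scored semiquantitatively.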

[3] = biological target: DNA polymerase I, thermostable (Thermus aquaticus) (UniProt P19821); assay: Inhibition of Taq polymerase at 10 uM (Significant inhibition)
In short: (§3)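 Compound at final 10 µM in a PCR mix: pCI-neo vector template, forward/reverse primers, Tris-HCl pH 8.8 buffer, 2.5 mM MgCl2, 200 µM each dNTP, 1.25 U thermostable polymerase. Run 30 cycles (94/55/72 °C). Products separated on 2% agarose with ethidium bromide and compared to a no-drug water control (~1 kb product); inhibition graded semiquantitatively.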

[4] = biological target: DNA polymerase I, thermostable (Thermus aquaticus) (UniProt P19821); assay: Inhibition of Taq polymerase at 10 uM (Slight inhibition); in short: as §3
[5] = biological target: DNA polymerase I, thermostable (Thermus aquaticus) (UniProt P19821); assay: Inhibition of Taq polymerase at 50 uM (No inhibition); in short: as §2
[6] = biological target: DNA polymerase I, thermostable (Thermus aquaticus) (UniProt P19821); assay: Inhibition of Taq polymerase at 10 uM (No inhibition); in short: as §3
[7] = biological target: T1, Telomerase reverse transcriptase; assay: Concentration required to inhibit telomerase activity
In short: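 Cell-free modified TRAP assay. Enzyme source is a CHAPS lysate of exponentially growing A2780 ovarian carcinoma cells, which was clarified and stored at -80 °C. Protein (0.04 μg) was incubated with TS primer, dNTPs and [α-32P]dCTP in TRAP buffer (pH 8.3) ± agent at 1, 5, 10, 20 and 50 μM for 20 min at 25 °C. Telomerase was then heat-inactivated at 80 °C, followed by 31-cycle PCR with CX primer. Products were quantified by gel phosphorimaging or by TCA-precipitated filter scintillation counting. IC50 is relative to controls.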

Row | Compound | IC50 (A2780) [nM] | IC50 (CH1) [nM] | IC50 (SK-OV-3) [nM] | IC50 [1] [nM] | inhibition [2] | inhibition [3] | inhibition [4] | Taq inhibition [5] | Taq inhibition [6] | IC50 [7] [nM]
1 | C[N+]1(CCC(=O)Nc2ccc3c(c2)C(=O)c2ccc(NC(=O)CC[N+]4(C)CCCCC4)cc2C3=O)CCCCC1 | < 1000 | 1850 | 2200 | – | – | – | – | – | – | –
2 | C[N+]1(CCC(=O)Nc2ccc3c(c2)C(=O)c2ccc(NC(=O)CC[N+]4(C)CCOCC4)cc2C3=O)CCOCC1 | 1900 | 1700 | 3000 | – | – | – | – | – | – | –
3 | O=C(CCN1CCCCC1)Nc1ccc2c(c1)C(=O)c1ccc(NC(=O)CCN3CCCCC3)cc1C2=O | 1300 | 5900 | 4000 | 4500 | – | – | – | – | – | –
4 | O=C(CCN1CCOCC1)Nc1ccc(NC(=O)CCN2CCOCC2)c2c1C(=O)c1ccccc1C2=O | 3700 | 1950 | 21000 | 33500 | – | – | – | – | – | –
5 | COc1cccc2c1C(=O)c1c(O)c3c(c(O)c1C2=O)C[C@@](O)(C(=O)CO)C[C@@H]3O[C@H]1C[C@H](N)[C@H](O)[C@H](C)O1 [DOXORUBICIN] | 9.6 | 6.3 | 78 | – | Active | Weak activity | – | – | – | –
6 | C[N+]1(CC(=O)Nc2ccc3c(c2)C(=O)c2ccc(NC(=O)C[N+]4(C)CCOCC4)cc2C3=O)CCOCC1 | 13000 | 18000 | 45500 | – | – | – | – | – | – | –
7 | O=C(CCN1CCN(CCO)CC1)Nc1ccc2c(c1)C(=O)c1ccc(NC(=O)CCN3CCN(CCO)CC3)cc1C2=O | 11000 | 7900 | 7000 | 16500 | – | – | – | – | – | –
8 | C[N+](C)(C)CCC(=O)Nc1ccc2c(c1)C(=O)c1ccc(NC(=O)CC[N+](C)(C)C)cc1C2=O | 2250 | 1900 | 4400 | 17300 | – | – | – | – | – | –
9 | C[N+](C)(C)CCC(=O)Nc1ccc(NC(=O)CC[N+](C)(C)C)c2c1C(=O)c1ccccc1C2=O | 2150 | 2000 | 11500 | – | – | – | – | – | – | –
10 | CCCN(CCC)CCC(=O)Nc1ccc2c(c1)C(=O)c1ccc(NC(=O)CCN(CCC)CCC)cc1C2=O | 380 | 1400 | 2400 | > 50000 | – | – | – | – | – | –
11 | O=C1c2c(O)ccc(O)c2C(=O)c2c(NCCNCCO)ccc(NCCNCCO)c21 | – | – | – | – | Weak inhibition | – | Weak inhibition | – | – | –
12 | CN(C)CCC(=O)Nc1ccc(NC(=O)CCN(C)C)c2c1C(=O)c1ccccc1C2=O | 16 | 40 | 360 | – | Weak inhibition | – | Weak inhibition | – | – | –
13 | O=C(CCN1CCCCC1CO)Nc1ccc2c(c1)C(=O)c1ccc(NC(=O)CCN3CCCCC3CO)cc1C2=O (centres undefined) | 2450 | 14500 | 2400 | – | – | – | – | – | – | –
14 | O=C(CN1CCCCC1)Nc1ccc2c(c1)C(=O)c1ccc(NC(=O)CN3CCCCC3)cc1C2=O | 1650 | 5050 | 5000 | > 50000 | – | – | – | – | – | –
15 | C[N+]1(CCC(=O)Nc2ccc3c(c2)C(=O)c2ccc(NC(=O)CC[N+]4(C)CCCCC4CO)cc2C3=O)CCCCC1CO (centres undefined) | 1250 | 2300 | 1800 | – | – | – | – | – | – | –
16 | O=C(CCN1CCCCC1CO)Nc1ccc(NC(=O)CCN2CCCCC2CO)c2c1C(=O)c1ccccc1C2=O (centres undefined) | 20 | 64 | 270 | – | – | – | – | – | – | –
17 | O=C(CCN1CCCCC1)Nc1ccc(NC(=O)CCN2CCCCC2)c2c1C(=O)c1ccccc1C2=O | 290 | 260 | 2400 | – | – | – | – | – | – | –
18 | CCC[N+](C)(CCC)CCC(=O)Nc1ccc(NC(=O)CC[N+](C)(CCC)CCC)c2c1C(=O)c1ccccc1C2=O | 1400 | 4450 | 16000 | – | – | – | – | – | – | –
19 | C[N+]1(CCC(=O)Nc2ccc(NC(=O)CC[N+]3(C)CCOCC3)c3c2C(=O)c2ccccc2C3=O)CCOCC1 | 760 | 1650 | 8500 | 34500 | – | – | – | – | – | –
20 | O=C(CCN1CCOCC1)Nc1ccc2c(c1)C(=O)c1ccc(NC(=O)CCN3CCOCC3)cc1C2=O | 4800 | 20000 | 9000 | > 50000 | – | – | – | – | – | –
21 | C[N+]1(CCC(=O)Nc2ccc(NC(=O)CC[N+]3(C)CCCCC3CO)c3c2C(=O)c2ccccc2C3=O)CCCCC1CO (centres undefined) | 380 | 540 | 1500 | 9400 | – | – | – | – | – | –
22 | CCC[N+](C)(CCC)CCC(=O)Nc1ccc2c(c1)C(=O)c1ccc(NC(=O)CC[N+](C)(CCC)CCC)cc1C2=O | 500 | 680 | 2000 | – | – | – | – | – | – | –
23 | CCCN(CCC)CCC(=O)Nc1ccc(NC(=O)CCN(CCC)CCC)c2c1C(=O)c1ccccc1C2=O | 130 | 480 | 4500 | 50000 | – | – | – | inactive | inactive | –
24 | CN(C)CCC(=O)Nc1ccc2c(c1)C(=O)c1ccc(NC(=O)CCN(C)C)cc1C2=O | 2550 | 1800 | 2900 | – | – | – | – | – | – | –
25 | C[N+]1(CCC(=O)Nc2ccc(NC(=O)CC[N+]3(C)CCCCC3)c3c2C(=O)c2ccccc2C3=O)CCCCC1 | 1750 | 4300 | 32500 | 11100 | – | – | – | – | – | –
26 | Nc1nc2c(ncn2[C@H]2CC[C@@H](COP(=O)(O)OP(=O)(O)OP(=O)(O)O)O2)c(=O)[nH]1 [DIDEOXY GUANOSINE TRIPHOSPHATE] | – | – | – | – | – | – | – | – | – | 8600
27 | C[N+]1(CC(=O)Nc2ccc3c(c2)C(=O)c2ccc(NC(=O)C[N+]4(C)CCCCC4)cc2C3=O)CCCCC1 | 6500 | 4300 | 9000 | – | – | – | – | – | – | –
28 | O=C(CN1CCOCC1)Nc1ccc2c(c1)C(=O)c1ccc(NC(=O)CN3CCOCC3)cc1C2=O | 5900 | 4150 | 4500 | > 50000 | – | – | – | – | – | –
